Reference: PubChem BioAssay
Activity calls are given as the source filed them.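 Rule for the calls, unless noted: active = fluorescence slope after compound addition differing from the mean of all tested samples at 99.7% confidence, mostly higher but some lower; inactive = the rest.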

Columns and labels:
[1] = inhibitors of TNFa-induced NFkB p65 translocation, primary screen, imaging, HUVEC, MLSMR starter and 10KST1 sets (AID 438;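 active = inhibition above 20% together with a positive visual image hit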;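 note: compound added about 3h40 before a 20 min TNFalpha stimulation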;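 for inhibition: signal is the nuclear over cytoplasmic p65 intensity ratio per well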); conditions: HUVEC TNFa-induced p65 nuclear translocation; cell count: measured here: nuclei count (cytotoxicity indicator), at 2.08 µM; inhibition: at 2 µM, stronger effect = higher value, 0% TNFa-plus-vehicle, 100% no-TNFa wells
[2] = inhibitors of mutant huntingtin aggregation, primary screen, imaging, exon1htt(103Q)mCFP cells, high-content imaging (AID 483;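 active = visual image review flags a hit and inhibition of aggregation exceeds 20%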;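 note: compound exposure lasted 3 days before fixation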;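 for nuclei count: percent of the per-plate median nuclei count of sample wells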); conditions: exon1htt(103Q)mCFP cell line, aggregate imaging, at 2 µM; inhibition of aggregation: stronger effect = higher value; nuclei count: measured here: cell count, toxicity
[3] = inhibitors of E-selectin induction by TNFa, primary screen, imaging, HUVEC, immunofluorescence, MLSMR starter and 10KST1 sets (AID 487;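 active = visually confirmed hit in the image check and inhibition above 20%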;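 for inhibition: signal is fraction of cell area covered by stained E-selectin grains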;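 for nuclei count: 100% = median nuclei count of all wells on the same plate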); conditions: HUVEC TNFalpha-induced E-selectin immunofluorescence imaging, at 2 µM; inhibition: stronger effect = higher value; nuclei count: measured here: cell number, toxicity
[4] = molecular target: Voltage-gated potassium channel subunit beta-2 (Rattus norvegicus) (UniProt P62483); experiment: KvBeta enzyme negative modulators, primary screen, biochemical, NADPH fluorescence (AID 622;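 active = fluorescence slope higher than the sample average by over 3 SD, cut at about -0.22 in these data, passing the limit was not always enough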;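 note: slope of raw intensity against log time taken from 70 to 1610 s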); conditions: recombinant KvBeta, 4-cyanobenzaldehyde reduction, at 10 µM, stronger effect = higher value
[5] = molecular target: Voltage-gated potassium channel subunit beta-2 (Rattus norvegicus) (UniProt P62483); experiment: KvBeta positive modulators, primary screen, biochemical, NADPH fluorescence (AID 623;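 active = NADPH fluorescence slope more negative than the mean of all samples by about 3 SD, 99.7% confidence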;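 note: fluorescence intensity change per second fitted from 20 to 320 s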); conditions: Recombinant KvBeta, NADPH fluorescence decrease slope, 10 min; at 10 µM; stronger effect = lower value
[6] = molecular target: Muscarinic acetylcholine receptor M4 (Homo sapiens) (UniProt P08173); experiment: compounds altering M4/GIRK thallium flux, either direction, primary screen, M4 allosteric agonist project, cell-based, HEK293 M4/GIRK, BTC-AM (AID 625); conditions: at 10 µM, actives lie on both sides;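 note: thallium influx through GIRK channels coupled to M4 in HEK293 cells with BTC-AM dye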
Procedure, shortened: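 assay system = HEK293 cells with M4 receptor and GIRK channels | medium = pH 7.3 thallium assay buffer | doses = 10 µM final, single point | timing = cells overnight at 37 °C, BTC-AM loading 1 h, reads 2 min total | signal = BTC-AM fluorescence, 1 Hz kinetic reads | read-out = post-addition slope, 15–24 s, of baseline-normalized fluorescence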

[7] = inhibitors of Sendai virus-induced IRF3 signaling, primary screen, TLR/RLR signaling modifier project, cell-based, Sendai virus stimulus, luciferase, 10K MLSCN set (AID 602276;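 active = inhibition at or above 50% at 10 µM; inactive = inhibition below 50%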;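 note: firefly luciferase from ISG56 promoter only with Renilla not read in this screen; 0% = Sendai virus plus DMSO and 100% = medium plus DMSO without virus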); conditions: HEK293 RL24 IRF3 luciferase reporter, at 10 µM, stronger effect = higher value
[8] = inhibitors of poly I:C-induced TLR3 signaling, primary screen, cell-based, poly I:C stimulus, luciferase, 10K MLSCN set (AID 602277;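 active = inhibition of the reporter signal at or above 50%; inactive = inhibition below 50%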); conditions: HEK293-TLR3 RL24 IRF3 luciferase reporter, at 10 µM, stronger effect = higher value

Chain of Voltage-gated potassium channel subunit beta-2 (Rattus norvegicus) (P62483 whole entry, looked up): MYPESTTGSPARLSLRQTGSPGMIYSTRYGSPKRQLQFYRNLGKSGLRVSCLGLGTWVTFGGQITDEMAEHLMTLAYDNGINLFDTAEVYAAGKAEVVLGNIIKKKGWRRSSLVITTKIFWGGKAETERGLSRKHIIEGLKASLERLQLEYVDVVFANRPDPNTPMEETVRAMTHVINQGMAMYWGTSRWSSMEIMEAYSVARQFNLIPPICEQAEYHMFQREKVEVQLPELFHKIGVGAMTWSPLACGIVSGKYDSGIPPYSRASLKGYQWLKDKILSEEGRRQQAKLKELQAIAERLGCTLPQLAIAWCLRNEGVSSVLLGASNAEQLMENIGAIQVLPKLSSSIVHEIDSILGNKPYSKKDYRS
Chain of Muscarinic acetylcholine receptor M4 (Homo sapiens) (P08173 whole entry, looked up): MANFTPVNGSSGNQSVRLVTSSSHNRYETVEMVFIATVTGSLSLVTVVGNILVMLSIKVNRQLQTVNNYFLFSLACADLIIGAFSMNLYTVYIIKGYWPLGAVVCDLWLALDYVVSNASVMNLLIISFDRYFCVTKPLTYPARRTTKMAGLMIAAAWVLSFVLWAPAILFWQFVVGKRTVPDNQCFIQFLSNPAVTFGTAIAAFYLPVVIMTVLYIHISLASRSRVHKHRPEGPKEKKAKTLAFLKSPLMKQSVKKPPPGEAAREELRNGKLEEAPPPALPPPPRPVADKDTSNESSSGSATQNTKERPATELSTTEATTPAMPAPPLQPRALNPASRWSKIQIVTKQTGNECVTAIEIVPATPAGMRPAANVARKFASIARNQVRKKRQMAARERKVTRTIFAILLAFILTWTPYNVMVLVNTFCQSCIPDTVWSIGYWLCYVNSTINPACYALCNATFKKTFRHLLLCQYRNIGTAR

| Structure (SMILES) | cell count [1] | inhibition [1] | inhibition of aggregation [2] | nuclei count [2] | inhibition [3] | nuclei count [3] | fluorescence slope [4] | NADPH fluorescence slope [5] | fluorescence slope [6] | inhibition [7] | inhibition [8] |
| --- | --- | --- | --- | --- | --- | --- | --- | --- | --- | --- | --- |
| COc1cccc(NS(=O)(=O)c2cc(C)sc2C)c1 | 311 | -5.7% (inactive) | 3.3% (inactive) | 93% | -57% (inactive) | 113% | -0.467 (inactive) | -1.8e-05 (inactive) | 0.00503 (inactive) | 3.14% (inactive) | 24.9% (inactive) |
| CCN(Cc1nc2ccccc2c(=O)[nH]1)Cc1nc2cc(OC)c(OC)cc2c(=O)[nH]1 | 403 | -19.9% (inactive) | 0% (inactive) | 113% | -17.4% (inactive) | 144% | -0.324 (inactive) | -3.7e-06 (inactive) | 0.00825 (inactive) | -12.7% (inactive) | -12.6% (inactive) |
| Cc1c(NC(=O)CN2c3cccc4cccc(c34)S2(=O)=O)c(=O)n(-c2ccccc2)n1C | 721 | -7.1% (inactive) | 1.4% (inactive) | 103% | -119% (inactive) | 141% | -0.442 (inactive) | -2.5e-05 (inactive) | 0.00478 (inactive) | 8.89% (inactive) | 15.5% (inactive) |
| COc1ccc(N2CCN(C(c3cccs3)C(C)NC(=O)c3ccco3)CC2)cc1 (stereo not drawn) | 467 | 5.5% (inactive) | -7.1% (inactive) | 83.9% | 11.8% (inactive) | 101% | -0.368 (inactive) | -7.2e-05 (inactive) | 0.00502 (inactive) | 8.09% (inactive) | 22.4% (inactive) |
| Cc1ccc(S(=O)(=O)N2CCOCC2)cc1C(=O)Nc1ccccn1 | 542 | -49% (inactive) | -23.1% (inactive) | 106% | -75.1% (inactive) | 111% | -0.346 (inactive) | -3.9e-05 (inactive) | 0.00587 (inactive) | 7.52% (inactive) | 12% (inactive) |
| CC12CN3CC(C)(CN(C1)C3c1ccc(Br)cc1)C2 (stereo not drawn) | 565 | -1.2% (inactive) | 5.1% (inactive) | 97.5% | -50.4% (inactive) | 96.1% | -0.607 (inactive) | -4.3e-05 (inactive) | 0.00246 (inactive) | 13.8% (inactive) | 13.4% (inactive) |
| CS(=O)(=O)N1CCN(C(=O)c2ccc(-c3ccccc3)cc2)CC1 | 481 | 4% (inactive) | -11% (inactive) | 108% | -287% (inactive) | 128% | -0.541 (inactive) | -5.8e-05 (inactive) | 0.00648 (inactive) | 18.4% (inactive) | 22.5% (inactive) |
| CC1=C(C(=O)OCCOC(C)C)C(c2cc3c(cc2Br)OCO3)C2=C(CCCC2=O)N1 (stereo not drawn) | 446 | 0.2% (inactive) | 8.5% (inactive) | 41.8% | -37.4% (inactive) | 105% | -0.485 (inactive) | 6.8e-05 (inactive) | 0.00686 (inactive) | 20.8% (inactive) | 26.6% (inactive) |
| CCC(=O)N1CCc2cc(Br)cc(S(=O)(=O)C3(C(=O)OC)CC3)c21 | 469 | 2.5% (inactive) | -5.1% (inactive) | 98.8% | 3.4% (inactive) | 97.1% | -0.554 (inactive) | -3.7e-05 (inactive) | 0.00618 (inactive) | 17% (inactive) | 18% (inactive) |
| O=C1CSC(c2cn(-c3ccccc3)nc2-c2ccccc2)N1Cc1ccco1 (stereo not drawn) | 480 | -6.3% (inactive) | 5.2% (inactive) | 108% | -89.3% (inactive) | 88.2% | -0.568 (inactive) | -2.8e-05 (inactive) | 0.00714 (inactive) | -1.04% (inactive) | 11.5% (inactive) |
| CC(C)C(=O)Nc1cccc(NC(=O)c2cccnc2)c1 | 311 | 7.2% (inactive) | -20.9% (inactive) | 95.6% | -167% (inactive) | 104% | -0.611 (inactive) | 7.6e-06 (inactive) | 0.00325 (inactive) | -7.88% (inactive) | -11.4% (inactive) |
| CCOC(=O)N1CCN(c2cc3nccnc3cc2F)CC1 | 412 | 3.1% (inactive) | -5.3% (inactive) | 113% | -54.5% (inactive) | 111% | -0.173 (inactive) | -4.3e-05 (inactive) | 0.00552 (inactive) | 10.4% (inactive) | -18.8% (inactive) |
| CCS(=O)(=O)N1CCC(C(=O)N2CCOCC2)CC1 | 647 | -7.3% (inactive) | -7% (inactive) | 95.7% | 27.5% (inactive) | 94.4% | -0.574 (inactive) | -2.5e-05 (inactive) | 0.00531 (inactive) | 12.1% (inactive) | 15.7% (inactive) |
| O=C(Nc1nc(-c2ccccc2)cs1)C1CCCCN1S(=O)(=O)c1ccccc1 (stereo not drawn) | 509 | 6.9% (inactive) | -0.8% (inactive) | 101% | -18.7% (inactive) | 96.2% | -0.659 (inactive) | 1.4e-05 (inactive) | 0.00633 (inactive) | -0.318% (inactive) | 1.39% (inactive) |
| C/C(Cl)=C\Cn1c(Nc2ccc(C)cc2)nc2c1c(=O)n(C)c(=O)n2C | 533 | -1.1% (inactive) | 24.5% (inactive) | 78.9% | -73.9% (inactive) | 117% | -0.572 (inactive) | -4.2e-05 (inactive) | 0.00543 (inactive) | 16.1% (inactive) | 17.5% (inactive) |
| Cc1ccc(C)c(OCC(O)CN2C(C)CCCC2C)c1 (stereo not drawn) | 379 | 0% (inactive) | 2.7% (inactive) | 93.8% | -71.2% (inactive) | 117% | -0.526 (inactive) | 5e-05 (inactive) | 0.00528 (inactive) | 13.4% (inactive) | 26.5% (inactive) |
| CCN(C(=O)Cc1c(C(=O)O)[nH]c2ccccc12)c1cc(OC)ccc1OC | 439 | -5.2% (inactive) | -10% (inactive) | 120% | -36% (inactive) | 143% | -0.286 (inactive) | -4e-05 (inactive) | 0.00689 (inactive) | 13.8% (inactive) | 24.5% (inactive) |
| COc1ncnc2c1N=C1CC(C)(C)CC(N)=C1S2 | 309 | 0.8% (inactive) | -0.2% (inactive) | 115% | -16.2% (inactive) | 115% | -0.37 (inactive) | -3.5e-05 (inactive) | 0.00511 (inactive) | 13.3% (inactive) | 35% (inactive) |
| Cc1nc(C)c(C(=O)OCC(=O)N2CCN(c3ccccc3)CC2)s1 | 700 | -4.8% (inactive) | -3.6% (inactive) | 99.4% | -18.7% (inactive) | 102% | -0.567 (inactive) | -2e-05 (inactive) | 0.00679 (inactive) | 16.8% (inactive) | 5.6% (inactive) |
| COc1cccc(Nc2nc(=O)[nH]nc2C)c1 | 372 | -0.7% (inactive) | -14.2% (inactive) | 106% | -23.9% (inactive) | 103% | -0.572 (inactive) | -4.1e-05 (inactive) | 0.00575 (inactive) | 16.9% (inactive) | 22.7% (inactive) |
| CC(=O)Nc1ccc(S(=O)(=O)n2nc(C)cc2C)cc1 | 495 | -20.7% (inactive) | -16.2% (inactive) | 108% | -163% (inactive) | 105% | -0.546 (inactive) | -0.000136 (inactive) | 0.00409 (inactive) | 10% (inactive) | 7.63% (inactive) |
| Oc1ccccc1C1=Nc2nc3ccccc3n2C(c2ccccc2)C1 (stereo not drawn) | 579 | 6.8% (inactive) | 3.6% (inactive) | 107% | -49.5% (inactive) | 102% | -0.539 (inactive) | -7.3e-05 (inactive) | 0.00255 (inactive) | -38.4% (inactive) | -68.7% (inactive) |
| Cc1csc2nc3ccccc3c(=O)n12 | 270 | 3.9% (inactive) | -14.2% (inactive) | 97.6% | -48% (inactive) | 119% | -0.579 (inactive) | -1.2e-05 (inactive) | 0.00358 (inactive) | 4.9% (inactive) | -6.37% (inactive) |
| Cc1cc2oc(=O)cc(CN3CCCCC3)c2cc1C(C)C | 366 | -3.9% (inactive) | -20.2% (inactive) | 91.1% | 67.8% (active) | 56.9% | -0.56 (inactive) | -2.5e-05 (inactive) | 0.0051 (inactive) | 10.7% (inactive) | 40.9% (inactive) |
| Cc1c(NC(=O)c2cnn3c2NC(c2ccco2)CC3C(F)(F)F)c(=O)n(-c2ccccc2)n1C (stereo not drawn) | 436 | -1% (inactive) | 2.9% (inactive) | 101% | -27.3% (inactive) | 115% | -0.557 (inactive) | -2.6e-05 (inactive) | 0.00692 (inactive) | 15.2% (inactive) | 18.8% (inactive) |
| CC(=O)c1cc(C#N)c(SCC(=O)OC(C)C)nc1C | 464 | -5.3% (inactive) | -14.7% (inactive) | 118% | -22.4% (inactive) | 121% | -0.26 (inactive) | -2.7e-05 (inactive) | 0.00594 (inactive) | 9.07% (inactive) | -11% (inactive) |
| Cc1ccc(CS(=O)(=O)CCC(=O)NCC2CCCO2)cc1 (stereo not drawn) | 470 | 7% (inactive) | 1.1% (inactive) | 99.3% | -191% (inactive) | 121% | -0.31 (inactive) | -4.6e-05 (inactive) | 0.00623 (inactive) | 6.62% (inactive) | 8.68% (inactive) |
| CCCS(=O)(=O)N1CCC(C(=O)N2CCCC2)CC1 | 657 | -9.9% (inactive) | -6.5% (inactive) | 96.1% | -70.4% (inactive) | 107% | -0.611 (inactive) | -8.1e-06 (inactive) | 0.00435 (inactive) | 18.9% (inactive) | 8.55% (inactive) |
